# The source made the active and inactive calls. The rule behind the calls is not given here.
# What was measured:
# [1] = biological target: T1, Toll-like receptor 9 (Homo sapiens) (UniProt Q9NR96); test: Inhibition of TLR9-mediated upregulation of PDL1 expression in CpGA-stimulated human PBMC at 100 uM after 20 hrs by flow cytometry
# T1 sequence (whole entry): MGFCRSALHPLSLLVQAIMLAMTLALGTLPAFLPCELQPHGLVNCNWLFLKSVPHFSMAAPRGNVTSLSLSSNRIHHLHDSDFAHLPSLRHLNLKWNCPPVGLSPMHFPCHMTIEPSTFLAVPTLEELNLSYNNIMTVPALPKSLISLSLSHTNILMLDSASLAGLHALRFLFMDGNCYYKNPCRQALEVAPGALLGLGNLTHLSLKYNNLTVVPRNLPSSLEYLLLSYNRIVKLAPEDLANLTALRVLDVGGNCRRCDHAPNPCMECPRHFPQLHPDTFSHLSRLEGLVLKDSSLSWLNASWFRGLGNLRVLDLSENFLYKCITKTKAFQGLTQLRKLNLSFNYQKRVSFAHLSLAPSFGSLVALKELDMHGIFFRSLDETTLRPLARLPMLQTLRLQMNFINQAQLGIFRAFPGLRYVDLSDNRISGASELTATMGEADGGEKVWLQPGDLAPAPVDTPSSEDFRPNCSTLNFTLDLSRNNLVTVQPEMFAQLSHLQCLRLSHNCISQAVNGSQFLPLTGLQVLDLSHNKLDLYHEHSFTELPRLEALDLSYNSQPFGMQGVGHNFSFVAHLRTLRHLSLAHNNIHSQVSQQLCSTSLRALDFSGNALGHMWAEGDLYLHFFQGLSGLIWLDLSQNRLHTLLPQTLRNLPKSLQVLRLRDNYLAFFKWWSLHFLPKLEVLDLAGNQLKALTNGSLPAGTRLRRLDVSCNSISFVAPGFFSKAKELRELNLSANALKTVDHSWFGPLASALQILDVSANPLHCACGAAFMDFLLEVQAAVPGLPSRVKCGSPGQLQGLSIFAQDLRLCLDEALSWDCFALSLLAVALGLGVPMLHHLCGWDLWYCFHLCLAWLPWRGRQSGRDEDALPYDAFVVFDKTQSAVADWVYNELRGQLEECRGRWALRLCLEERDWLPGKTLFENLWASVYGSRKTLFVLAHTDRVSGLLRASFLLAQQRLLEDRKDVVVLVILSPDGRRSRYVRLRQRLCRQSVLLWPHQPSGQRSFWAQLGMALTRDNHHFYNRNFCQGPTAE
# In short: (§1)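 Human PBMC (1 × 10^6 cells/well) preincubated 1 h with 100 μM chloroquine or medium, then cultured 20 h at 37°C with AT-2 HIV-1 (500 ng/ml p24), 3M-011 (3.0 μM) or CpG A (4 μg/ml); PDL-1 on pDC read as MFI by flow cytometry.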
# [2] = biological target: T1, Toll-like receptor 9 (Homo sapiens); test: Inhibition of TLR9-mediated IFN-alpha production in CpGA-stimulated human PBMC at 100 uM after 20 hrs by ELISA
# [3] = biological target: T2, Toll-like receptor (TLR7/TLR9) (Homo sapiens) (UniProt Q9NR96+Q9NYK1); test: Inhibition of TLR7/TLR9-mediated activation of aldrithiol-2-treated HIV1 Ada-stimulated human PBMC assessed as CD86 expressing cells at 100 uM after 20 hrs by flow cytometry; format: cell-based; design: scale not given: the % may be the effect or the level left
# In short: (§2)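 PBMC preincubated 1 h ± 100 μM chloroquine, stimulated 20 h with AT-2 HIV-1 Ada or MN (500 ng/ml p24); pDC gated Lin1− CD123+ HLA-DR+; surface CD86 (% cells), CD83 (% cells), or intracellular IRAK-4, IRF-7, IDO after Cytofix/Cytoperm with rabbit antibody plus PE anti-rabbit (MFI) by flow cytometry; microvesicle controls.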
# [4] = biological target: T1, Toll-like receptor 9 (Homo sapiens); test: Inhibition of TLR9-mediated indoleamine 2,3-dioxygenase activation in CpGA-stimulated human PBMC assessed as decrease in kynurenine to tryptophan level at 100 uM after 20 hrs by ELISA
# [5] = biological target: T2, Toll-like receptor (TLR7/TLR9) (Homo sapiens); test: Inhibition of TLR7/TLR9-mediated upregulation of indoleamine 2,3-dioxygenase expression in aldrithiol-2-treated HIV1 MN-stimulated human PBMC at 100 uM after 20 hrs by flow cytometry; in short: as §2
# [6] = biological target: T3, Toll-like receptor 7 (Homo sapiens) (UniProt Q9NYK1); test: Inhibition of TLR7-mediated upregulation of IRF7 expression in aldrithiol-2-treated HIV1 MN-stimulated human PBMC at 100 uM after 20 hrs by flow cytometry; in short: as §2
# T3 sequence (whole entry): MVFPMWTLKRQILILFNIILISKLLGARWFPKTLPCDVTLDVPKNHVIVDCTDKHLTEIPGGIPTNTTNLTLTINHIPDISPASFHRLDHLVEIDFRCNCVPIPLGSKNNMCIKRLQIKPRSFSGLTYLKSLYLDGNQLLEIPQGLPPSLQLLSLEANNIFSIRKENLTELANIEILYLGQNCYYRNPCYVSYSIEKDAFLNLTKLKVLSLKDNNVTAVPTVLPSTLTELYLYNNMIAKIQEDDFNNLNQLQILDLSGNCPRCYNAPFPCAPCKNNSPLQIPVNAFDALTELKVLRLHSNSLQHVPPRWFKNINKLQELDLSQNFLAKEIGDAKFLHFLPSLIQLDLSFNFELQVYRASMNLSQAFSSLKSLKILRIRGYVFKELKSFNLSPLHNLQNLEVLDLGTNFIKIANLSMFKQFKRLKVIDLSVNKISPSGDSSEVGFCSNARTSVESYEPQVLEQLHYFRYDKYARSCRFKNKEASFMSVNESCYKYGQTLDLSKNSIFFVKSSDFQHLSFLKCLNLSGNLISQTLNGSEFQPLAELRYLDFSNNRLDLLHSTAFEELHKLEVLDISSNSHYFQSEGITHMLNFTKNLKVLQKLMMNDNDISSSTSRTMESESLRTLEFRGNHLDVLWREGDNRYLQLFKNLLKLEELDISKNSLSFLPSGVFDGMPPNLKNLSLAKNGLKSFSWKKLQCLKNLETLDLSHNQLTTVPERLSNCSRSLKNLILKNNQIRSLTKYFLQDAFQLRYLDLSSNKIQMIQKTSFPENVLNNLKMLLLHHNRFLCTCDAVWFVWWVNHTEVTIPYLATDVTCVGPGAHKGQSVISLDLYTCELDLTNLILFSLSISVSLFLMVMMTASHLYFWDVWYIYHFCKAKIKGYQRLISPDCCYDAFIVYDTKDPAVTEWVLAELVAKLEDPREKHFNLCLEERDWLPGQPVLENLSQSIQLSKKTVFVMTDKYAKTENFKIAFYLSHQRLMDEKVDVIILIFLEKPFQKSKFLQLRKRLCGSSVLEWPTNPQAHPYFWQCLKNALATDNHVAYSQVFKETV
# [7] = biological target: T4, TLR7 and TLR8 (Homo sapiens) (UniProt Q9NYK1+Q9NR97); test: Inhibition of TLR7/TLR8-mediated indoleamine 2,3-dioxygenase activation in 3M-011-stimulated human PBMC assessed as decrease in kynurenine to tryptophan level at 100 uM after 20 hrs by ELISA; format: protein assay
# T4 sequence (Q9NR97 whole entry, looked up, one chain of several): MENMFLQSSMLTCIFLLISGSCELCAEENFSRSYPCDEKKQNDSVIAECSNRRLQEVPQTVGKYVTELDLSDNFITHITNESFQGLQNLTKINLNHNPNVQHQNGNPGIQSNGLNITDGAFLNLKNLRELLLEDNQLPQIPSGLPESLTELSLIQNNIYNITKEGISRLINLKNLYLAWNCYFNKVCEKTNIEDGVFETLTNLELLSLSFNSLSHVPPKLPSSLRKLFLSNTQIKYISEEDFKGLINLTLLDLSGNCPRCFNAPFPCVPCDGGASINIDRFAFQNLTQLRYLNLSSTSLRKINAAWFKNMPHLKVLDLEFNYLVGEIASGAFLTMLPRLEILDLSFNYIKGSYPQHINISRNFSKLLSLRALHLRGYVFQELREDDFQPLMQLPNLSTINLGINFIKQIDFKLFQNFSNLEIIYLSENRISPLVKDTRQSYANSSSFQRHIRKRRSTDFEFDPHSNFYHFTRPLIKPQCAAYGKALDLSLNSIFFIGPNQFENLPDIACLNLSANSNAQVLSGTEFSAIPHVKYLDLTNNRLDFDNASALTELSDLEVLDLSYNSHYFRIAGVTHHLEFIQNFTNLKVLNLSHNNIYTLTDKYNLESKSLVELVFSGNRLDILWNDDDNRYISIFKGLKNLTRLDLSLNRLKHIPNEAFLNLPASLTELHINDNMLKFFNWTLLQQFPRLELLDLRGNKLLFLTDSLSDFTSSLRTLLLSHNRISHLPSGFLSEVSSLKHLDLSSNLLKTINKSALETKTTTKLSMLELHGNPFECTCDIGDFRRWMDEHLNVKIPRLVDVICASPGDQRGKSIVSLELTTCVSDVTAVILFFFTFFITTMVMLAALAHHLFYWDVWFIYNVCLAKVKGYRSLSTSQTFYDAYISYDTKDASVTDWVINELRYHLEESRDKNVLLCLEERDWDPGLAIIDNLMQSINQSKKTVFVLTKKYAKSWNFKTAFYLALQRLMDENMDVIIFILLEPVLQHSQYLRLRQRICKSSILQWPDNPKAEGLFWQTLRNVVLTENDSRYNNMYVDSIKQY
# [8] = biological target: T3, Toll-like receptor 7 (Homo sapiens); test: Inhibition of TLR7-mediated upregulation of IRAK4 expression in aldrithiol-2-treated HIV1 Ada-stimulated human PBMC at 100 uM after 20 hrs by flow cytometry; in short: as §2
# [9] = biological target: T3, Toll-like receptor 7 (Homo sapiens); test: Inhibition of TLR7-mediated IFN-alpha production in aldrithiol-2-treated HIV1 Ada-stimulated human PBMC at 100 uM after 20 hrs by ELISA
# [10] = biological target: T3, Toll-like receptor 7 (Homo sapiens); test: Inhibition of TLR7-mediated IFN-alpha production in aldrithiol-2-treated HIV1 MN-stimulated human PBMC after 20 hrs by ELISA
# [11] = biological target: T3, Toll-like receptor 7 (Homo sapiens); test: Inhibition of TLR7-mediated upregulation of IRAK4 expression in aldrithiol-2-treated HIV1 MN-stimulated human PBMC at 100 uM after 20 hrs by flow cytometry; in short: as §2
# [12] = biological target: T2, Toll-like receptor (TLR7/TLR9) (Homo sapiens); test: Inhibition of TLR7/TLR9-mediated indoleamine 2,3-dioxygenase activation in aldrithiol-2-treated HIV1 Ada-stimulated human PBMC assessed as decrease in kynurenine to tryptophan level at 100 uM after 20 hrs by fluorometric assay; format: protein assay
# In short: (§3)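 PBMC (1 × 10^6/well) ± 100 μM chloroquine (1 h preincubation), stimulated 20 h with AT-2 HIV-1, 3M-011 or CpG A. Kynurenine in supernatant: 30% TCA, 50°C, 30 min, then Ehrlich's reagent, absorbance 490 nm. Tryptophan: 20% TCA, then TCA/formaldehyde/FeCl3 at 90°C for 2 h, fluorescence ex 360/em 460 nm. Duplicates, standard curves; reported as kynurenine/tryptophan ratio.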
# [13] = biological target: T2, Toll-like receptor (TLR7/TLR9) (Homo sapiens); test: Inhibition of TLR7/TLR9-mediated upregulation of PDL1 expression in aldrithiol-2-treated HIV1 Ada-stimulated human PBMC at 100 uM after 20 hrs by flow cytometry; in short: as §1
# [14] = biological target: T2, Toll-like receptor (TLR7/TLR9) (Homo sapiens); test: Inhibition of TLR7/TLR9-mediated upregulation of indoleamine 2,3-dioxygenase expression in aldrithiol-2-treated HIV1 Ada-stimulated human PBMC at 100 uM after 20 hrs by flow cytometry; in short: as §2
# [15] = biological target: T2, Toll-like receptor (TLR7/TLR9) (Homo sapiens); test: Inhibition of TLR7/TLR9-mediated maturation of aldrithiol-2-treated HIV1 MN-stimulated human PBMC assessed as CD83 expressing cells at 100 uM after 20 hrs by flow cytometry; format: cell-based; design: scale not given: the % may be the effect or the level left; in short: as §2
# [16] = biological target: T2, Toll-like receptor (TLR7/TLR9) (Homo sapiens); test: Inhibition of TLR7/TLR9-mediated upregulation of PDL1 expression in aldrithiol-2-treated HIV1 MN-stimulated human PBMC at 100 uM after 20 hrs by flow cytometry; in short: as §1
# [17] = biological target: T4, TLR7 and TLR8 (Homo sapiens); test: Inhibition of TLR7/TLR8-mediated upregulation of PDL1 expression in 3M-011-stimulated human PBMC at 100 uM after 20 hrs by flow cytometry; in short: as §1
# [18] = biological target: T3, Toll-like receptor 7 (Homo sapiens); test: Inhibition of TLR7-mediated upregulation of IRF7 expression in aldrithiol-2-treated HIV1 Ada-stimulated human PBMC at 100 uM after 20 hrs by flow cytometry; in short: as §2
# [19] = biological target: T4, TLR7 and TLR8 (Homo sapiens); test: Inhibition of TLR7/TLR8-mediated IFN-alpha production in 3M-011-stimulated human PBMC at 100 uM after 20 hrs by ELISA
# [20] = biological target: T2, Toll-like receptor (TLR7/TLR9) (Homo sapiens); test: Inhibition of TLR7/TLR9-mediated indoleamine 2,3-dioxygenase activation in aldrithiol-2-treated HIV1 MN-stimulated human PBMC assessed as decrease in kynurenine to tryptophan level at 100 uM after 20 hrs by fluorometric assay; format: protein assay; in short: as §3
# [21] = biological target: T2, Toll-like receptor (TLR7/TLR9) (Homo sapiens); test: Inhibition of TLR7/TLR9-mediated activation of aldrithiol-2-treated HIV1 MN-stimulated human PBMC assessed as CD86 expressing cells at 100 uM after 20 hrs by flow cytometry; format: cell-based; design: scale not given: the % may be the effect or the level left; in short: as §2
# [22] = biological target: T3, Toll-like receptor 7 (Homo sapiens); test: Inhibition of TLR7-mediated IFN-alpha production in aldrithiol-2-treated HIV1 MN-stimulated human PBMC at 100 uM after 20 hrs by ELISA
# [23] = biological target: T2, Toll-like receptor (TLR7/TLR9) (Homo sapiens); test: Inhibition of TLR7/TLR9-mediated activation of aldrithiol-2-treated HIV1 Ada-stimulated human PBMC assessed as CD38-MFI level in activated CD8-positive cells at 5 uM after 20 hrs by flow cytometry; format: cell-based
# In short: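 PBMC preincubated 1 h with 5 μM chloroquine, then stimulated with AT-2 HIV-1 Ada for 20 h; CD38 surface expression on gated CD3+ CD8+ T cells by flow cytometry, expressed as CD38 MFI.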
# [24] = biological target: T3, Toll-like receptor 7 (Homo sapiens); test: Inhibition of TLR7-mediated IFN-alpha production in aldrithiol-2-treated HIV1 Ada-stimulated human PBMC after 20 hrs by ELISA
# [25] = biological target: T2, Toll-like receptor (TLR7/TLR9) (Homo sapiens); test: Inhibition of TLR7/TLR9-mediated activation of exogenous rIFNalpha2A-stimulated human CD8-positive T cells assessed as […] at 5 uM after 20 hrs by flow cytometry; format: cell-based; conditions: T-cell
# In short: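 Bead-enriched CD8+ T cells (indirect negative isolation) preincubated 1 h with 5 μM chloroquine, then given 1,000 U/ml rIFN-α2a for 20 h; CD38 MFI on CD3+ CD8+ cells by flow cytometry; anti-IFN-αR 64G12 (10 μg/ml, 30 min pretreatment) used as comparator; n = 3 experiments.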
# [26] = biological target: T2, Toll-like receptor (TLR7/TLR9) (Homo sapiens); test: Inhibition of TLR7/TLR9-mediated maturation of aldrithiol-2-treated HIV1 Ada-stimulated human PBMC assessed as CD83 expressing cells at 100 uM after 20 hrs by flow cytometry; format: cell-based; design: scale not given: the % may be the effect or the level left; in short: as §2
compound,measurement,setting,value
CCN(CC)CCCC(C)Nc1ccnc2cc(Cl)ccc12 (stereo unspecified),inhibition,[1],Active
same,inhibition,[2],Active
same,Activity,[3],11.1%
same,inhibition,[4],Active
same,inhibition,[5],Active
same,inhibition,[6],Active
same,inhibition,[7],Active
same,inhibition,[8],Active
same,inhibition,[9],Active
same,inhibition,[10],Dose-dependent effect
same,inhibition,[11],Active
same,inhibition,[12],Active
same,inhibition,[13],Active
same,inhibition,[14],Active
same,Activity,[15],14.3%
same,inhibition,[16],Active
same,inhibition,[17],Active
same,inhibition,[18],Active
same,inhibition,[19],Active
same,inhibition,[20],Active
same,Activity,[21],8.2%
same,inhibition,[22],Active
same,inhibition,[23],23.4%
same,inhibition,[24],Dose-dependent effect
same,inhibition,[25],inactive
same,Activity,[26],12.6%

# — ChEMBL document CHEMBL1240368, “Chloroquine modulates HIV-1-induced plasmacytoid dendritic cell alpha interferon: implication for T-cell activation” (Antimicrob Agents Chemother, 2010)
